In ChEMBL document CHEMBL4257543, “Structural optimization and antibacterial evaluation of rhodomyrtosone B analogues against MRSA strains” (Medchemcomm, 2018):
Values after ≈ are worked out from the molar mass of the structure shown. Active and inactive are the calls of the source.

How the values were obtained:
SF-268 = assay: Cytotoxicity against human SF268 cells by MTT assay; format: cell-based
Procedure, shortened: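 MTT viability assay after 24 h exposure to compound at 1.5625–100 µg mL⁻¹; control cells received DMSO at 0.5% (highest test-well level); IC50 given as mean ± SD of at least triplicate runs.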

Staphylococcus aureus [1] = assay: Selectivity ratio of MIC for methicillin-resistant Staphylococcus aureus JCSC 4744 to MIC for methicillin-resistant Staphylococcus aureus JCSC 4788; format: functional
Bacillus cereus = assay: Antibacterial activity against Bacillus cereus ATCC 10876 by micro dilution susceptibility test; format: functional
Procedure, shortened: (§1)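 Microbroth dilution MIC in Mueller–Hinton broth following CLSI guidelines, with vancomycin as positive control; assays run at least in triplicate.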

Staphylococcus aureus [2] = assay: Induction of cytoplasmic membrane disruption in methicillin-resistant Staphylococcus aureus JCSC 4788 measured after 3 hrs by SYTOX green dye based fluorescence microscopic analysis; format: functional, organism-based
Procedure, shortened: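 MRSA JCSC 4788 suspension (OD620 0.4) treated with compound or vancomycin for 3 h, stained with 3 μM SYTOX Green, fixed on glass slides and viewed by fluorescence microscopy at 485 nm excitation.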

Shigella dysenteriae = assay: Antibacterial activity against Shigella dysenteriae CMCC 51252 by micro dilution susceptibility test; format: functional
Procedure, shortened: (§2)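 Microbroth dilution MIC in Mueller–Hinton broth following CLSI guidelines, vancomycin as positive control; resazurin added as visible growth indicator. Assays run at least in triplicate.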

[3] = Selectivity ratio of IC50 for human SF268 cells to MIC for methicillin-resistant Staphylococcus aureus JCSC 4788; format: toxicity
Procedure, shortened: (§3)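 Ratio of 24 h MTT cytotoxicity IC50 (compound 1.5625–100 μg mL−1, 0.5% DMSO control) to MIC against MRSA JCSC 4788 from CLSI microbroth dilution in MHB; IC50 values expressed as mean ± SD.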

Staphylococcus aureus [4] = assay: Induction of morphological changes in methicillin-resistant Staphylococcus aureus JCSC 4788 assessed as cytoplasmic membrane disruption at 4 times MIC measured after 3 hrs scanning electron microscopic analysis; format: functional, organism-based
Procedure, shortened: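 Exponential-phase MRSA JCSC 4788 treated at 37 °C and washed. Cells prefixed overnight in 0.1 M phosphate pH 7.2 with 2% glutaraldehyde and 2.5% paraformaldehyde, then post-fixed in 1% OsO4 for 2 h. Samples ethanol-dehydrated, freeze-dried, gold-coated and imaged by SEM.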

Staphylococcus aureus [5] = assay: Selectivity ratio of MIC for methicillin-resistant Staphylococcus aureus JCSC 4469 to MIC for methicillin-resistant Staphylococcus aureus JCSC 4788; format: functional
Staphylococcus aureus [6] = assay: Selectivity ratio of MIC for methicillin-resistant Staphylococcus aureus 85/2082 to MIC for methicillin-resistant Staphylococcus aureus JCSC 4788; format: functional
Staphylococcus aureus [7] = assay: Antibacterial activity against methicillin-resistant Staphylococcus aureus JCSC 4788 at sub-MIC re-passaged at 24 hrs intervals for 20 times by micro dilution susceptibility test; format: functional, organism-based
Procedure, shortened: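 Exponential-phase MRSA JCSC 4788 at 37 °C passaged into fresh MHB containing compound at a sub-inhibitory concentration and re-passaged at 24 h intervals up to at least 20 passages; MIC then redetermined by CLSI microbroth dilution in MHB. Resistance defined as a more than 4-fold increase over the initial MIC.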

[8] = Selectivity ratio of IC50 for human MCF7 cells to MIC for methicillin-resistant Staphylococcus aureus JCSC 4788; format: toxicity; procedure, shortened: as §3
Staphylococcus aureus [9] = assay: Selectivity ratio of MIC for methicillin-resistant Staphylococcus aureus JCSC 3063 to MIC for methicillin-resistant Staphylococcus aureus JCSC 4788; format: functional
Staphylococcus aureus [10] = assay: Induction of cytoplasmic membrane hyperpolarization in methicillin-resistant Staphylococcus aureus JCSC 4788 at 1 to 2 times MIC measured after 2 mins by Disc3(5) staining based fluorescence spectrophotometric method; format: functional, organism-based
Procedure, shortened: (§4)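 Exponential-phase MRSA JCSC 4788 washed and set to OD620 0.1 in 5 mM HEPES pH 7. Cells loaded with 0.4 μM DiSC3(5) plus 100 mM KCl for 20 min at 37 °C with agitation. Compound added at 0.5–8× MIC and fluorescence followed at ex 660/em 670 nm; mean ± SD.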

Candida albicans = assay: Antibacterial activity against Candida albicans ATCC 10231 by micro dilution susceptibility test; format: functional; procedure, shortened: as §1
Staphylococcus aureus [11] = assay: Antibacterial activity against Staphylococcus aureus CMCC 26003 by micro dilution susceptibility test; format: functional; procedure, shortened: as §2
Staphylococcus aureus [12] = assay: Antibacterial activity against methicillin-resistant Staphylococcus aureus JCSC 2172 by micro dilution susceptibility test; format: functional; procedure, shortened: as §2
Staphylococcus aureus [13] = assay: Bactericidal activity against methicillin-resistant Staphylococcus aureus JCSC 4788 assessed as reduction in colony forming units at 4 times MIC measured after 4 hrs by time kill assay relative to control; format: functional; design: scale not given: the % may be the effect or the level left
Procedure, shortened: (§5)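 Time-kill per CLSI: overnight MRSA JCSC 4788 adjusted in 0.85% NaCl to 10^6–10^7 CFU mL−1 and exposed to 0.5×, 1×, 2× and 4× MIC at 35 °C, vancomycin as comparator. Viable plate counts at 0.5, 2, 4, 8 and 24 h; two independent experiments.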

Staphylococcus aureus [14] = assay: Induction of cytoplasmic membrane hyperpolarization in methicillin-resistant Staphylococcus aureus JCSC 4788 at 4 to 8 times MIC measured up to 9 mins by Disc3(5) staining based fluorescence spectrophotometric method; format: functional, organism-based; procedure, shortened: as §4
Staphylococcus aureus [15] = assay: Bactericidal activity against methicillin-resistant Staphylococcus aureus JCSC 4788 assessed as bacterial killing at 4 MIC measured within 0.5 hrs by time kill assay relative to control; format: functional; procedure, shortened: as §5
Paenibacillus polymyxa = assay: Antibacterial activity against Bacillus polymyxa GIM 1.467 by micro dilution susceptibility test; format: functional; procedure, shortened: as §1
Salmonella typhi = assay: Antibacterial activity against Salmonella typhi CMCC 44102 by micro dilution susceptibility test; format: functional, Salmonella enterica subsp. enterica serovar Typhi; details: Salmonella enterica; procedure, shortened: as §2

CCCCCCCC(=O)c1c(O)cc(O)c2c1OC1=C(C(=O)C(C)(C)C(=O)C1(C)C)C2CC(C)C (stereo unspecified)
IC50 (SF-268): 10.2 µg/mL (≈ 20.9 µM) | Selectivity ratio (Staphylococcus aureus [1]): 0.5 - 2 | MIC (Bacillus cereus): 0.5 µg/mL (≈ 1.03 µM) | Activity (Staphylococcus aureus [2]): Active | MIC (Shigella dysenteriae): > 32 µg/mL | Selectivity ratio [3]: 40.6 | Activity (Staphylococcus aureus [4]): Active | Selectivity ratio (Staphylococcus aureus [5]): 0.5 - 2 | Selectivity ratio (Staphylococcus aureus [6]): 0.5 - 2 | Activity (Staphylococcus aureus [7]): Active | Selectivity ratio [8]: 39.9 | Selectivity ratio (Staphylococcus aureus [9]): 0.5 - 2 | Activity (Staphylococcus aureus [10]): Active | MIC (Candida albicans): > 32 µg/mL | MIC (Staphylococcus aureus [11]): 0.25 µg/mL (≈ 0.516 µM) | MIC (Staphylococcus aureus [12]): 0.25 µg/mL (≈ 0.516 µM) | Activity (Staphylococcus aureus [13]): 99.9% | Activity (Staphylococcus aureus [14]): Active | Activity (Staphylococcus aureus [15]): >90% | MIC (Paenibacillus polymyxa): > 32 µg/mL | MIC (Salmonella typhi): > 32 µg/mL
